Assay results as given in ChEMBL document CHEMBL3227935, “Mapping the dopamine receptor. 2. Features derived from modifications in the rings A/B region of the neuroleptic butaclamol” (J Med Chem, 1979).
Activity calls are given as the source filed them. No cut-off for these calls is given here.

How the values were obtained:
Rattus norvegicus [1] = assay: Neuroleptic activity in Sprague-Dawley rat assessed as inhibition of d-amphetamine sulfate-induced stereotyped behavior at 20 mg/kg, ip measured every 15 mins for 4 hrs; format: functional, organism-based; set-up: dose 20 mg/kg
Method in brief: (§1)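 Male rats (160-180 g), groups of four or more, given d-amphetamine 10 mg/kg ip, then graded ip doses of compound or vehicle 15 min later (highest 20 mg/kg). Behavior scored every 15 min over 4 h: 0 normal, 1 excited, 2 stereotyped. MED is the lowest dose antagonizing all amphetamine effects for the whole period.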

Rattus norvegicus [2] = assay: Neuroleptic activity in ip dosed Sprague-Dawley rat assessed as inhibition of d-amphetamine sulfate-induced stereotyped behavior measured every 15 mins for 4 hrs; format: functional; details: read-out: MED; method in brief: as §1
Rattus norvegicus [3] = assay: Neuroleptic activity in ip dosed Sprague-Dawley rat assessed as failure in active avoidance response measured within 30 mins; format: functional; details: 0.5 h
Method in brief: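 Male rats (250-400 g) trained in a three-chamber discrimination box to move to a lighted exit within 10 s or receive shock. Before dosing, a two-trial control session in groups of six or more. Graded ip doses, then ten trials 30 min later. Mean failures to leave before shock are taken as percent of trials. ED50 gives 50% failure, by Litchfield-Wilcoxon.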

Rattus norvegicus [4] = assay: Neuroleptic activity in ip dosed Sprague-Dawley rat assessed as protection against epinephrin bitartrate-induced mortality measured over 24 hrs; format: functional
Method in brief: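 Groups of six or more male Sprague–Dawley rats (220–250 g) received graded ip doses. Epinephrine bitartrate, 0.25 mg/kg iv, lethal to untreated rats, was injected 1 h later. Deaths were counted over 24 h. Protective ED50 (mg/kg, ip) is the dose that saved 50% of rats, calculated by Litchfield–Wilcoxon.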

Rattus norvegicus [5] = assay: Induction of catalepsy in Sprague-Dawley rat at 5 mg/kg, ip measured after 1 to 24 hrs relative to control; format: organism-based; set-up: dose 5 mg/kg, route intraperitoneal; details: in vivo
Method in brief: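 Male rats (160-180 g), groups of six, given 5 mg/kg ip. Catalepsy scored at 1, 2, 4, 6 and 24 h using stages III and IV of Wirth et al. The highest mean cataleptic score is expressed as percent of the maximum attainable score.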

Mus musculus = species on record: Mus musculus; assay: Induction of taming effect in Swiss albino mouse assessed as reduction of isolation-induced fighting behavior measured after 0.5 to 3 hrs; format: functional
Method in brief: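 Male albino mice (14-16 g) isolated 4-5 weeks, then paired in one cage for 5 min. A morning control session confirmed maximal fighting in both members of each pair. Compounds given ip, with retesting at 30 min and 3 h. All-or-none read-out: effective if no fighting occurred in the 5-min observation. ED50 (mg/kg, ip) is the dose abolishing fighting in 50% of pairs, by Litchfield-Wilcoxon.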

[6] = Dissociation constant, pKa of the compound; format: physicochemical

| Structure (SMILES) | inhibition (Rattus norvegicus [1]) | minimal effective dose (Rattus norvegicus [2]) [mg/kg] | ED50 (Rattus norvegicus [3]) [mg/kg] | ED50 (Rattus norvegicus [4]) [mg/kg] | %max (Rattus norvegicus [5]) [%] | ED50 (Mus musculus) [mg/kg] | pKa [6] |
| --- | --- | --- | --- | --- | --- | --- | --- |
| CC(C)(C)C1(O)CCN2C[C@H]3Cc4ccccc4Cc4cccc(c43)[C@H]2C1 (relative stereo) | inactive | – | – | – | – | – | – |
| CC(C)(C)C1(O)CCN2C[C@H]3Cc4ccccc4Cc4cccc(c43)C2C1 (stereo not given in full) | inactive | – | – | – | – | – | – |
| CC(C)(C)C1(O)CCN2C[C@H]3CCc4ccccc4-c4cccc(c43)[C@H]2C1 (relative stereo) | inactive | – | – | – | – | – | – |
| CC(C)(C)[C@@]1(O)CCN2C[C@@H]3c4ccccc4CCc4cccc(c43)[C@H]2C1 | – | 0.62 | 0.64 | 15 | 60 | 1.9 | 5.9 |
| CC(C)(C)C1(O)CCN2C[C@H]3Cc4ccccc4Cc4cccc(c43)[C@@H]2C1 (relative stereo) | – | 0.62 | 1 | 10 | 45 | 2 | – |
| CC(C)(C)C1(O)CCN2C[C@H]3CCc4ccccc4-c4cccc(c43)[C@@H]2C1 (relative stereo) | inactive | – | – | – | – | – | – |
